Source: ChEMBL document CHEMBL4270530, “Surmounting the resistance against EGFR inhibitors through the development of thieno[2,3-d]pyrimidine-based dual EGFR/HER2 inhibitors” (Eur J Med Chem, 2018)

What was measured:
Format in all cases: functional
HL-60(TB) = assay: Growth inhibition of human HL-60(TB) cells assessed as cell growth at 10 uM incubated for 48 hrs by sulforhodamine B assay relative to control; conditions: HL-60, 48 h, read-out: Activity
Outline: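 Single-dose (10 µM) screen across the full NCI-60 panel, run by the NCI Developmental Therapeutics Program. Read-out is growth percent relative to untreated control, taken from the NCI one-dose mean graph.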

SR = assay: Growth inhibition of human SR cells assessed as cell growth at 10 uM incubated for 48 hrs by sulforhodamine B assay relative to control; conditions: read-out: Activity
Outline: (§1)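 NCI-60 single-dose screen at 10 µM run by the NCI Developmental Therapeutics Program; growth percent read from the one-dose mean graph, with percent inhibition approximated from those growth-percent values.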

NCI-H226 = assay: Growth inhibition of human NCI-H226 cells assessed as cell growth at 10 uM incubated for 48 hrs by sulforhodamine B assay relative to control; conditions: NCI-H226, 48 h, read-out: Activity
Outline: (§2)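 NCI-60 one-dose screen run by the NCI Developmental Therapeutics Program at a single 10 µM concentration; growth percent read from the one-dose mean graph.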

HCC 2998 = assay: Growth inhibition of human HCC2998 cells assessed as cell growth at 10 uM incubated for 48 hrs by sulforhodamine B assay relative to control; conditions: HCC 2998, 48 h, read-out: Activity; outline: as §2
HCT-116 = assay: Growth inhibition of human HCT116 cells assessed as cell growth at 10 uM incubated for 48 hrs by sulforhodamine B assay relative to control; conditions: HCT-116, 48 h, read-out: Activity; outline: as §2
HCT-15 = assay: Growth inhibition of human HCT15 cells assessed as cell growth at 10 uM incubated for 48 hrs by sulforhodamine B assay relative to control; conditions: HCT-15, 48 h, read-out: Activity; outline: as §2
HT-29 = assay: Growth inhibition of human HT-29 cells assessed as cell growth at 10 uM incubated for 48 hrs by sulforhodamine B assay relative to control; conditions: HT-29, 48 h, read-out: Activity; outline: as §2
SW-620 = assay: Growth inhibition of human SW620 cells assessed as cell growth at 10 uM incubated for 48 hrs by sulforhodamine B assay relative to control; conditions: SW-620, 48 h, read-out: Activity; outline: as §1
SF-268 = assay: Growth inhibition of human SF268 cells assessed as cell growth at 10 uM incubated for 48 hrs by sulforhodamine B assay relative to control; conditions: SF-268, 48 h, read-out: Activity; outline: as §2
U-251 = assay: Growth inhibition of human U251 cells assessed as cell growth at 10 uM incubated for 48 hrs by sulforhodamine B assay relative to control; conditions: U-251, 48 h, read-out: Activity; outline: as §1
LOX IMVI = assay: Growth inhibition of human LOXIMVI cells assessed as cell growth at 10 uM incubated for 48 hrs by sulforhodamine B assay relative to control; conditions: read-out: Activity; outline: as §2
M14 = assay: Growth inhibition of human M14 cells assessed as cell growth at 10 uM incubated for 48 hrs by sulforhodamine B assay relative to control; conditions: M14, 48 h, read-out: Activity; outline: as §2
SK-MEL-2 = assay: Growth inhibition of human SK-MEL-2 cells assessed as cell growth at 10 uM incubated for 48 hrs by sulforhodamine B assay relative to control; conditions: SK-MEL-2, 48 h, read-out: Activity; outline: as §2
UACC-257 = assay: Growth inhibition of human UACC257 cells assessed as cell growth at 10 uM incubated for 48 hrs by sulforhodamine B assay relative to control; conditions: UACC-257, 48 h, read-out: Activity; outline: as §1
UACC-62 = assay: Growth inhibition of human UACC62 cells assessed as cell growth at 10 uM incubated for 48 hrs by sulforhodamine B assay relative to control; conditions: UACC-62, 48 h, read-out: Activity; outline: as §1
IGROV-1 = assay: Growth inhibition of human IGROV1 cells at 10 uM incubated for 48 hrs by sulforhodamine B assay relative to control; conditions: IGROV-1, 48 h, read-out: GI; outline: as §2
OVCAR-3 = assay: Growth inhibition of human OVCAR3 cells assessed as cell growth at 10 uM incubated for 48 hrs by sulforhodamine B assay relative to control; conditions: OVCAR-3, 48 h, read-out: Activity; outline: as §2
SK-OV-3 = assay: Growth inhibition of human SKOV3 cells at 10 uM incubated for 48 hrs by sulforhodamine B assay relative to control; conditions: SK-OV-3, 48 h, read-out: GI; outline: as §2
ACHN = assay: Growth inhibition of human ACHN cells at 10 uM incubated for 48 hrs by sulforhodamine B assay relative to control; conditions: read-out: GI; outline: as §2
RXF 393 = assay: Growth inhibition of human RXF393 cells assessed as cell growth at 10 uM incubated for 48 hrs by sulforhodamine B assay relative to control; conditions: RXF 393, 48 h, read-out: Activity; outline: as §2
TK-10 = assay: Growth inhibition of human TK10 cells at 10 uM incubated for 48 hrs by sulforhodamine B assay relative to control; conditions: TK-10, 48 h, read-out: GI; outline: as §1
UO-31 = assay: Growth inhibition of human UO31 cells assessed as cell growth at 10 uM incubated for 48 hrs by sulforhodamine B assay relative to control; conditions: UO-31, 48 h, read-out: Activity; outline: as §1
PC-3 = assay: Growth inhibition of human PC3 cells assessed as cell growth at 10 uM incubated for 48 hrs by sulforhodamine B assay relative to control; conditions: PC-3, 48 h, read-out: Activity; outline: as §2
MCF7 = assay: Growth inhibition of human MCF7 cells assessed as cell growth at 10 uM incubated for 48 hrs by sulforhodamine B assay relative to control; conditions: MCF7, 48 h, read-out: Activity; outline: as §2
MDA-MB-231 = assay: Growth inhibition of human MDA-MB-231 cells assessed as cell growth at 10 uM incubated for 48 hrs by sulforhodamine B assay relative to control; conditions: MDA-MB-231, 48 h, read-out: Activity; outline: as §2
Hs-578T = assay: Growth inhibition of human Hs 578T cells assessed as cell growth at 10 uM incubated for 48 hrs by sulforhodamine B assay relative to control; conditions: read-out: Activity; outline: as §2
T47D = assay: Growth inhibition of human T47D cells assessed as cell growth at 10 uM incubated for 48 hrs by sulforhodamine B assay relative to control; conditions: read-out: Activity; outline: as §1
MDA-MB-468 = assay: Growth inhibition of human MDA-MB-468 cells at 10 uM incubated for 48 hrs by sulforhodamine B assay relative to control; conditions: MDA-MB-468, 48 h, read-out: GI; outline: as §2

Structure (SMILES) | growth at 10 µM (HL-60(TB)) [%] | growth at 10 µM (SR) [%] | growth at 10 µM (NCI-H226) [%] | growth at 10 µM (HCC 2998) [%] | growth at 10 µM (HCT-116) [%] | growth at 10 µM (HCT-15) [%] | growth at 10 µM (HT-29) [%] | growth at 10 µM (SW-620) [%] | growth at 10 µM (SF-268) [%] | growth at 10 µM (U-251) [%] | growth at 10 µM (LOX IMVI) [%] | growth at 10 µM (M14) [%] | growth at 10 µM (SK-MEL-2) [%] | growth at 10 µM (UACC-257) [%] | growth at 10 µM (UACC-62) [%] | inhibition of growth at 10 µM (IGROV-1) [%] | growth at 10 µM (OVCAR-3) [%] | inhibition of growth at 10 µM (SK-OV-3) [%] | inhibition of growth at 10 µM (ACHN) [%] | growth at 10 µM (RXF 393) [%] | other results
O=[N+]([O-])c1ccc(-c2cc3c(Nc4ccc(OCc5cccc(F)c5)c(Cl)c4)ncnc3s2)cc1 | 79.2 | 68.6 | 86.4 | 97.3 | 60.2 | 63.4 | 66.9 | 93.5 | 80.1 | 55.1 | 75.5 | 77.2 | 86.2 | 93.5 | 79.1 | 12 | 34.5 | 0 | 23 | 81.3 | inhibition of growth at 10 µM (TK-10): 30%; growth at 10 µM (UO-31): 59.2%; growth at 10 µM (PC-3): 54.1%; growth at 10 µM (MCF7): 78.9%; growth at 10 µM (MDA-MB-231): 87.8%; growth at 10 µM (Hs-578T): 94.9%; growth at 10 µM (T47D): 76.6%; inhibition of growth at 10 µM (MDA-MB-468): 40%
Nc1ccc(-c2cc3c(Nc4ccc(OCc5cccc(F)c5)c(Cl)c4)ncnc3s2)cc1 | 48.2 | 14.5 | 53.5 | 38.6 | 50.7 | 32.9 | 84.5 | 74.1 | 52.1 | 57 | 24.5 | 51.9 | 25.4 | 18.3 | 55.7 | 60 | 46.6 | 100 | 70 | 52.5 | inhibition of growth at 10 µM (TK-10): 70%; growth at 10 µM (UO-31): 19.6%; growth at 10 µM (PC-3): 29.6%; growth at 10 µM (MCF7): 26.2%; growth at 10 µM (MDA-MB-231): 13.4%; growth at 10 µM (Hs-578T): 77%; growth at 10 µM (T47D): 15.4%; inhibition of growth at 10 µM (MDA-MB-468): 85%
